In ChEMBL document CHEMBL1139384, “First Cdc7 kinase inhibitors: pyrrolopyridinones as potent and orally active antitumor agents. 2. Lead discovery” (J Med Chem, 2009):
Active and inactive are the calls of the source. No cut-off for these calls is given here.

Experiments:
[1] = biological target: Inhibitor of nuclear factor kappa-B kinase subunit epsilon (Homo sapiens, UniProt Q14164); experiment: Inhibition of IKKi
[2] = biological target: Hepatocyte growth factor receptor (Homo sapiens, UniProt P08581); experiment: Inhibition of MET
Sequence of Hepatocyte growth factor receptor (P08581 whole entry): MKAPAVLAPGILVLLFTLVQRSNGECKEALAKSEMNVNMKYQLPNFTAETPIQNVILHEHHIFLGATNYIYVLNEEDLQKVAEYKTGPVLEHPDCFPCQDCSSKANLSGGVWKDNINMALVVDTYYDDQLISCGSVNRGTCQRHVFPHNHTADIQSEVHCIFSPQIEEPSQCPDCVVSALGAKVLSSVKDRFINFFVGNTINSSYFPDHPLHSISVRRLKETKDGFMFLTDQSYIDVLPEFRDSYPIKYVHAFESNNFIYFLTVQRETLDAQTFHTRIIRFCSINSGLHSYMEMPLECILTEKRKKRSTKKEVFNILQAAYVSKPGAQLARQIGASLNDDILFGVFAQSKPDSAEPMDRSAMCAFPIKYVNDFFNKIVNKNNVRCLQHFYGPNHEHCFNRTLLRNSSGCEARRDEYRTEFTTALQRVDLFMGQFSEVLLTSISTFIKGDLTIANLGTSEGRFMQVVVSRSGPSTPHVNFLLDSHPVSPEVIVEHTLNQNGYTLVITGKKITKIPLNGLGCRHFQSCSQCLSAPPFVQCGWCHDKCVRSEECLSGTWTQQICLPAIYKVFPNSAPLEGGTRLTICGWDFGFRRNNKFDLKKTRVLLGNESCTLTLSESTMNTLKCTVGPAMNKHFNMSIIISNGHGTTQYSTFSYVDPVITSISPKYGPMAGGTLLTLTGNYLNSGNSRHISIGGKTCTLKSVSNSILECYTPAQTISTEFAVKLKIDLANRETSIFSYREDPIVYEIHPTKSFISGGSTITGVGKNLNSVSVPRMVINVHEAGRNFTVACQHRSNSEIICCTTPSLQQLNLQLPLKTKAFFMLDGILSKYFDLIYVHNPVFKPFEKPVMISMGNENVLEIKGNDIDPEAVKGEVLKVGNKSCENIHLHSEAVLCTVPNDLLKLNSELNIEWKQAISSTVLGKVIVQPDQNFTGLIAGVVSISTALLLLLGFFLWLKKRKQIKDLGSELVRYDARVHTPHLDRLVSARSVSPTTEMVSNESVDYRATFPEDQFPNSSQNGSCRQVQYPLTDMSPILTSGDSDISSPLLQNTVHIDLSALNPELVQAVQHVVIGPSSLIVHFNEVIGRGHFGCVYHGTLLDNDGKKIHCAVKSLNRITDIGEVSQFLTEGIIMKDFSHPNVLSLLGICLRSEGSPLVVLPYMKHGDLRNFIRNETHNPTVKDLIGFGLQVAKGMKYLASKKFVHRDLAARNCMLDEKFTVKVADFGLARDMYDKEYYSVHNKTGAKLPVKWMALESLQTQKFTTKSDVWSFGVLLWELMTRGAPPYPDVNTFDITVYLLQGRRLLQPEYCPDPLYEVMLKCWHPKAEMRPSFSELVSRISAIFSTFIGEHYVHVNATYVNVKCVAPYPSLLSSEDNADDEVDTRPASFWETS

[3] = biological target: cAMP-dependent protein kinase catalytic subunit alpha (Homo sapiens, UniProt P17612); experiment: Inhibition of PKAalpha
[4] = biological target: Proto-oncogene tyrosine-protein kinase receptor Ret (Homo sapiens, UniProt P07949); experiment: Inhibition of RET
[5] = biological target: Serine/threonine-protein kinase 26 (Homo sapiens, UniProt Q9P289); experiment: Inhibition of MST4
Sequence of Serine/threonine-protein kinase 26 (Q9P289 whole entry): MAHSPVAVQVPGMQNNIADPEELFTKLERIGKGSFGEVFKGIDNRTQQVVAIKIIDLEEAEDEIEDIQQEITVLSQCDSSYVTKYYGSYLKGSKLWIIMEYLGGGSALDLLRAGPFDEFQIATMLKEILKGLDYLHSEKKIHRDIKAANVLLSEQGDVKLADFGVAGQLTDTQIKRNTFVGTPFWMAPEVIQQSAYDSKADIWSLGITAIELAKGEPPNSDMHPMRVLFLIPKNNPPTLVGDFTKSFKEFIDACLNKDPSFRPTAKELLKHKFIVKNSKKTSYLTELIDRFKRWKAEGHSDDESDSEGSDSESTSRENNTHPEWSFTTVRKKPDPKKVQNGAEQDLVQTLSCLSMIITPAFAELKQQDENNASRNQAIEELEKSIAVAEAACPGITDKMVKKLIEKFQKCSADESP

[6] = Metabolic stability in human hepatocytes expressing CYP3A4 assessed as drug remaining after 1 hr; type: ADME, cell-based, Hepatocyte; conditions: read-out: Stability
[7] = AUC (0 to infinity) in nu/nu mouse at 10 mg/kg, iv administered as single dose; type: ADME, organism-based; design: dose 10 mg/kg, route intravenous, time infinity; conditions: plasma
Summary of the method: (§1)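 Single iv or oral dose in 5% dextrose to overnight-fasted animals. Nu/Nu mice: males, 3 per route, saphenous bleeds to 24 h. Han-Wistar rats: males, 3 per route, jugular bleeds to 24 h. Beagle dogs: 2 per sex, iv and po crossover 2 weeks apart, jugular bleeds to 48 h. Plasma by LC/MS/MS; noncompartmental parameters, AUC by linear trapezoid with extrapolation.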

[8] = Half life in nu/nu mouse at 10 mg/kg, iv administered as single dose; type: ADME, organism-based; design: dose 10 mg/kg, route intravenous; conditions: in vivo; summary of the method: as §1
[9] = Cmax in Wistar rat at 10 mg/kg, iv administered as single dose; type: ADME, organism-based; design: dose 10 mg/kg, route intravenous; conditions: in vivo; summary of the method: as §1
Rattus norvegicus [10] = experiment: AUC (0 to infinity) in Wistar rat at 10 mg/kg, iv administered as single dose; type: ADME, organism-based, Plasma; design: time infinity, dose 10 mg/kg, route intravenous; conditions: in vivo; summary of the method: as §1
[11] = biological target: T1, Cell division cycle 7-related protein kinase (Homo sapiens, UniProt O00311); experiment: Inhibition of human Cdc7 assessed as inhibition of rate of phosphorylation of Mcm2 protein
Target sequence in this assay (O00311 whole entry): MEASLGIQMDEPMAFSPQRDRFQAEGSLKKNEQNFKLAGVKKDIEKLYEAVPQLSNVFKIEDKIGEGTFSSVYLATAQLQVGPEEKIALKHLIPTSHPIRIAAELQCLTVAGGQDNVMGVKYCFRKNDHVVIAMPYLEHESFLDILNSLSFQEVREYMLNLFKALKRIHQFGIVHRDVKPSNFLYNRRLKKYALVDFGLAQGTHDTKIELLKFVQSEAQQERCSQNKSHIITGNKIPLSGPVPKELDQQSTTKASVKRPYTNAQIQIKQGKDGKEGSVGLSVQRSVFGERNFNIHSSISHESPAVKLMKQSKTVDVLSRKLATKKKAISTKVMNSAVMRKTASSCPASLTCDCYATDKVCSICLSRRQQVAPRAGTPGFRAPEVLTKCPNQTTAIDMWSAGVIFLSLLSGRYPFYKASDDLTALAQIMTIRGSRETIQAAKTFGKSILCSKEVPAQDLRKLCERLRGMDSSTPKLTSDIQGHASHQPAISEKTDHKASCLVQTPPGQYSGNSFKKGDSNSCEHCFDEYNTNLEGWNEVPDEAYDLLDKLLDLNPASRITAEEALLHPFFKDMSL

[12] = AUC (0 to infinity) in Beagle dog at 5 mg/kg, iv administered as single dose; type: ADME, organism-based, Canis lupus familiaris; design: time infinity, dose 5 mg/kg, route intravenous; conditions: plasma; summary of the method: as §1
[13] = Clearance in Beagle dog at 5 mg/kg, iv administered as single dose; type: ADME, organism-based, Canis lupus familiaris; design: dose 5 mg/kg, route intravenous; conditions: in vivo; summary of the method: as §1
[14] = Renal clearance in Beagle dog at 5 mg/kg, iv administered as single dose; type: ADME, organism-based, Canis lupus familiaris, Kidney; design: dose 5 mg/kg, route intravenous; conditions: in vivo, read-out: CL_renal (converted)
Summary of the method: (§2)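 Overnight-fasted Beagle dogs, 2 per sex, in a crossover design: 5 mg/kg iv and 10 mg/kg po, two weeks apart, in 5% dextrose. Jugular blood was drawn up to 48 h, and urine was collected over 0–8, 8–24 and 24–48 h. Samples were assayed by LC/MS/MS and analysed noncompartmentally.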

[15] = Tmax in Beagle dog at 10 mg/kg, po administered as single dose; type: ADME, organism-based, Canis lupus familiaris; design: dose 10 mg/kg, route oral; conditions: in vivo; summary of the method: as §2
HT-29 = experiment: Antiproliferative activity against human HT-29 cells after 72 hrs by luciferase based assay; type: functional, cell-based; conditions: HT-29, 72 h
Summary of the method: (§3)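 Cells seeded at 2500–5000/well in complete medium (RPMI1640, McCoy's or DMEM with 10% FCS, by line); compound added after 24 h, 72 h at 37 °C, 5% CO2.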

[16] = Antiproliferative activity against human SW403 cells after 72 hrs by luciferase based assay; type: functional, cell-based; conditions: SW-403, 72 h; summary of the method: as §3
[17] = Antiproliferative activity against mouse NIH/3T3 cells after 72 hrs by luciferase based assay; type: cell-based; conditions: NIH3T3, 72 h; summary of the method: as §3
HeLa = experiment: Inhibition of DNA synthesis in human HeLa cells at 3 uM assessed as bromodeoxyuridine incorporation after 6 hrs; type: functional; design: scale not given: the % may be the effect or the level left
Summary of the method: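 Logarithmically growing HeLa cells exposed to 3 µM for set times, labelled with 50 µM BrdU, fixed in 70% ethanol. DNA content by propidium iodide with RNase A, 30 min at 37 °C; BrdU by FITC anti-BrdU after 2N HCl denaturation; percent positive cells by FACS.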

[18] = biological target: T1, Cell division cycle 7-related protein kinase; experiment: Inhibition of human Cdc7 in human A2780 cells assessed as inhibition of Ser53 phosphorylation of Mcm2 protein after 4 hrs; type: cell-based
Summary of the method: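 A2780 cells exposed for 4 h to a range of concentrations, then lysed in 50 mmol/L Tris-HCl pH 6.8, 1% SDS, 1 mmol/L DTT and sonicated 10 s. 15 µg protein per lane ([…]) was taken for Western blot with phospho-specific antibodies to MCM2 Ser40 and Ser53.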
Target sequence in this assay (O00311 whole entry, looked up): as the sequence (O00311 whole entry) above

A2780 [19] = experiment: Induction of apoptosis in human A2780 cells assessed as caspase 3 activation at 3 uM up to 24 hrs; type: functional, cell-based
Summary of the method: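 A2780 cells held at 3 µM for up to 24 h; extracts in Tris-HCl pH 6.8 with 1% SDS and DTT, 15 µg protein per lane; cleaved caspase 3 detected by Western blot.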

Cytochrome P450 2D6 = Cytochrome P450 2D6 (Homo sapiens, UniProt P10635); experiment: Inhibition of human CYP2D6; type: ADME
Cytochrome P450 3A4 = Cytochrome P450 3A4 (Homo sapiens, UniProt P08684); experiment: Inhibition of human CYP3A4; type: ADME
Sequence of Cytochrome P450 3A4 (P08684 whole entry): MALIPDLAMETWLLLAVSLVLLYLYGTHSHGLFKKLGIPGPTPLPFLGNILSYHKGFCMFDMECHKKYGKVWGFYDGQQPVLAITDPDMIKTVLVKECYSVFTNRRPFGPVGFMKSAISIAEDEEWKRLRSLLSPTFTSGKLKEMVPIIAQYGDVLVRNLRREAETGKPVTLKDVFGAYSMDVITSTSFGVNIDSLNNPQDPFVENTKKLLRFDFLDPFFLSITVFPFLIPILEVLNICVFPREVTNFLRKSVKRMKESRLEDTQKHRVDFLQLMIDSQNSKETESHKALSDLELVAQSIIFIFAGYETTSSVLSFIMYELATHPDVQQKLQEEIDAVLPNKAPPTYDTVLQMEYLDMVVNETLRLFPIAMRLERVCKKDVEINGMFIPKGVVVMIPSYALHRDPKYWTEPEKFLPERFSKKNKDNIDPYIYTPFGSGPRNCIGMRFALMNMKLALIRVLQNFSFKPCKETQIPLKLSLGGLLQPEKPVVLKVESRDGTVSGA

A2780 [20] = experiment: Antitumor activity against human A2780 cells xenografted in CDI nu/nu mouse assessed as tumor growth inhibition at 60 mg/kg, po administered for 10 days; type: functional; conditions: A2780, 240 h, read-out: TGI
Rattus norvegicus [21] = experiment: Antitumor activity against DMBA-induced mammary carcinoma in CD OFA rat assessed as duration of tumor stabilization maintenance at 20 mg/kg, po administered for 10 days; type: functional
Summary of the method: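 DMBA tumors induced in female CD OFA rats by single intragastric 20 mg DMBA in sesame oil; after about 50 days, rats with a mammary tumor of at least 1 cm given 20 mg/kg orally twice daily for 10 days in glucose solution, or vehicle; 10 per group; tumor volume by Vernier calipers.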

Mus musculus = experiment: Inhibition of human Cdc7 in human A2780 cells xenografted in CDI nu/nu mouse assessed as inhibition of Ser53 phosphorylation of Mcm2 protein at 60 mg/kg, po first dose administered at 6 hrs and second dose 3 hrs after first dose by Western blot; type: functional, organism-based; design: dose 60 mg/kg
Summary of the method: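 A2780 human ovarian carcinoma grown subcutaneously in CDI nu/nu mice. Two oral doses of 60 mg/kg were given within 6 h, the second 3 h after the first. Tumors were explanted and analysed by Western blot for MCM2 phosphorylated at Ser40 and Ser53, with total MCM2 and tubulin as loading controls. Vehicle-treated tumors served as controls.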

[22] = Inhibition of Cdk1b
[23] = Inhibition of Cdk2E
[24] = biological target: ALK tyrosine kinase receptor (Homo sapiens, UniProt Q9UM73); experiment: Inhibition of ALK
Sequence of ALK tyrosine kinase receptor (Q9UM73 whole entry): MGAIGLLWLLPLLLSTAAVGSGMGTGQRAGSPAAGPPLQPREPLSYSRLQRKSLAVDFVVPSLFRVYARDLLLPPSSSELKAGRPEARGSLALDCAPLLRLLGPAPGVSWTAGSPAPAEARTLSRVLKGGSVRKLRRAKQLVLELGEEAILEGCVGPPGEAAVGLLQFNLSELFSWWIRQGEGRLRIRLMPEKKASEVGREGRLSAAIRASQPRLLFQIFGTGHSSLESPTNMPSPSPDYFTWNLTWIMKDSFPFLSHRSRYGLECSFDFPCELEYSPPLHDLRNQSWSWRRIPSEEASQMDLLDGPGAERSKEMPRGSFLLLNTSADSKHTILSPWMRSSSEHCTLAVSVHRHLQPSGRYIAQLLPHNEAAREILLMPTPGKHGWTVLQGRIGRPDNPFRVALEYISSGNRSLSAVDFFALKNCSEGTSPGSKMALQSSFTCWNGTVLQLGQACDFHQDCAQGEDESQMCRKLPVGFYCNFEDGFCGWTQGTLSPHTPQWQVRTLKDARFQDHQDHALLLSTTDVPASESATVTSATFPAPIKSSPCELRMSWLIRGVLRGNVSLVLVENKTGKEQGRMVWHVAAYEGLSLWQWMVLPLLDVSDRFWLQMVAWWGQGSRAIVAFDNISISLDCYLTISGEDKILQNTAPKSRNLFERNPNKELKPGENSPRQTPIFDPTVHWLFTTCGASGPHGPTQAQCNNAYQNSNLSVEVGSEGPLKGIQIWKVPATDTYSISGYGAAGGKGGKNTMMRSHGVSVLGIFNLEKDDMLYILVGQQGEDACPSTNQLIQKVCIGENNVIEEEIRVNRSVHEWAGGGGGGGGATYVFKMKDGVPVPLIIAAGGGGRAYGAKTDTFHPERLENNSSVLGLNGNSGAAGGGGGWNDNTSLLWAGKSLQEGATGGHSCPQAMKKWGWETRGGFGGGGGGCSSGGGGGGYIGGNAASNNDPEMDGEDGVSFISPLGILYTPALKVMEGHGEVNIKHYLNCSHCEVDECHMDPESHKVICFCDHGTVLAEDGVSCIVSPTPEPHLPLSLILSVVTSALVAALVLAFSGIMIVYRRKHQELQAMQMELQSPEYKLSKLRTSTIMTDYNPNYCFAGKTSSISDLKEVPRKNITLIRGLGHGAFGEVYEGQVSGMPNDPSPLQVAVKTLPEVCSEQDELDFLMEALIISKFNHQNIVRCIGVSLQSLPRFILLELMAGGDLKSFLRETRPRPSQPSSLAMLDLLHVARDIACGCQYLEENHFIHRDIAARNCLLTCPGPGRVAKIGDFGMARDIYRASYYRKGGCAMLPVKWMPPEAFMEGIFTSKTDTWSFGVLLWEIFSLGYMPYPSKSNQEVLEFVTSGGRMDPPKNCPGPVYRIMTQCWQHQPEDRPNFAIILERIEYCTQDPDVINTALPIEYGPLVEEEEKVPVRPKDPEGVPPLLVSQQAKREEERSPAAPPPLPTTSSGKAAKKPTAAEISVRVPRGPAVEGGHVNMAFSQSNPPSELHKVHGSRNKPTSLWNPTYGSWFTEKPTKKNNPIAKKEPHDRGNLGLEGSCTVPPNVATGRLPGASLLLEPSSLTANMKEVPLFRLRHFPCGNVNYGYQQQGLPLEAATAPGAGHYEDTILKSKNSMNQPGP

[25] = biological target: Serine/threonine-protein kinase PLK1 (Homo sapiens, UniProt P53350)
[26] = biological target: Mitogen-activated protein kinase 1 (Homo sapiens, UniProt P28482)
Sequence of Mitogen-activated protein kinase 1 (P28482 whole entry): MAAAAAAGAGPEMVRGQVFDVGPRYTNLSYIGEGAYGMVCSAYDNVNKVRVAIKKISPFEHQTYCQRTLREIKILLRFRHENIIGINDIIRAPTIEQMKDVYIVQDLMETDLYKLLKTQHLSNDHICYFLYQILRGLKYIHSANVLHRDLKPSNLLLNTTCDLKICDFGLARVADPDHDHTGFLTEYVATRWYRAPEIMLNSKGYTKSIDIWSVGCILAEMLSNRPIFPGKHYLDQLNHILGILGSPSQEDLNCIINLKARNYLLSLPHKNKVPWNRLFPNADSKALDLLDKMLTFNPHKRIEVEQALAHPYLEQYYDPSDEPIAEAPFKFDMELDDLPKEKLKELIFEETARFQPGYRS

[27] = Half life in Wistar rat at 20 mg/kg, po administered as single dose; conditions: in vivo
Rattus norvegicus [28] = experiment: AUC (0 to infinity) in Wistar rat at 20 mg/kg, po administered as single dose; conditions: in vivo
Rattus norvegicus [29] = experiment: Oral bioavailability in Wistar rat at 20 mg/kg, po administered as single dose; conditions: in vivo

Nc1nccc(-c2cc3c([nH]2)[C@@H](CCF)CNC3=O)n1
IC50 [1]: > 4000 nM | IC50 [2]: > 4000 nM | IC50 [3]: > 4000 nM | IC50 [4]: > 4000 nM | IC50 [5]: > 4000 nM | remaining at 1 h [6]: 95% | AUC(0-inf) [7]: 9.5 µM·h | half-life [8]: 1 h | Cmax [9]: 15.7 µM | AUC (Rattus norvegicus [10]): 19.9 µM·h | IC50 [11]: 2 nM | AUC(0-inf) [12]: 6.3 µM·h | clearance [13]: 53.3 mL/min/kg | CL renal [14]: 6.67 mL/min/kg | Tmax [15]: 0.3 h | IC50 (HT-29): 4100 nM | IC50 [16]: 600 nM | IC50 [17]: 2500 nM | Activity (HeLa): 16% | MED [18]: 0.6 µM | Activity (A2780 [19]): Active | Activity (Cytochrome P450 2D6): Not Active | Activity (Cytochrome P450 3A4): Not Active | inhibition in vivo at 60 mg/kg (A2780 [20]): 68% | Activity (Rattus norvegicus [21]): 35 days | Activity (Mus musculus): Active | IC50 [22]: 30 nM | IC50 [23]: 670 nM | IC50 [24]: > 4000 nM | IC50 [25]: 574 nM | IC50 [26]: 846 nM | half-life [27]: 6.2 h | AUC (Rattus norvegicus [28]): 18.9 µM·h | F (Rattus norvegicus [29]): 33%
